We go through one molecule from ChEMBL document CHEMBL1177873, “Synthesis and evaluation of some new benzothiazole derivatives as potential antimicrobial agents” (Eur J Med Chem, 2010).

Values after ≈ are worked out from the molar mass of the structure shown. Active and inactive are the calls of the source. The calls are words filed in the database; no cut-off is given here.

For test [1], the system named is Escherichia coli. Briefly: Antibacterial activity against Escherichia coli MTCC 443 at 500 ug/ml after 24 hrs by cup-plate method. In kind it is functional, organism-based. Put shortly: (§1)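 Cup-plate diffusion in nutrient agar, incubated 24 h at 37 °C. Compounds dissolved in DMF and tested at the single concentration given in the line. DMF served as the solvent control and ciprofloxacin as the reference standard. Read-out is the zone of inhibition diameter in mm.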

The subject of test [2] is Bacillus subtilis. Description: Antibacterial activity against Bacillus subtilis MTCC 441 at 1 ug/ml after 24 hrs by cup-plate method. Type of test: functional, organism-based. In outline: as §1
Test [3] relates to Escherichia coli. Briefly: Antibacterial activity against Escherichia coli MTCC 443 at 10 ug/ml after 24 hrs by cup-plate method. Type of test: functional, organism-based. In outline: as §1
Test [4] deals with Bacillus subtilis. Briefly: Antibacterial activity against Bacillus subtilis MTCC 441 after 24 hrs. In kind it is functional. The note with it: MTCC 441, 24 h. Put shortly:
(§2)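 MIC was taken as the lowest concentration giving 100% growth inhibition relative to a drug-free control, after 24 h at 37 °C in nutrient agar. Compounds were dissolved in DMF, and ciprofloxacin was the reference.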

In test [5] the test system is Streptomyces griseus. Briefly: Antibacterial activity against Streptomyces griseus MTCC 1540 at 100 ug/ml after 24 hrs by cup-plate method. In kind it is functional, organism-based. In outline:
as §1

The subject of test [6] is Streptomyces griseus. Description: Antibacterial activity against Streptomyces griseus MTCC 1540 at 200 ug/ml after 24 hrs by cup-plate method relative to ciprofloxacin. Type of test: functional, organism-based.
Test [7] has as its system Bacillus subtilis. Briefly: Antibacterial activity against Bacillus subtilis MTCC 441 at 500 ug/ml after 24 hrs by cup-plate method. Type of test: functional, organism-based. In outline: as §1
In test [8] the test system is Escherichia coli. Briefly: Antibacterial activity against Escherichia coli MTCC 443 at 1 ug/ml after 24 hrs by cup-plate method. In kind it is functional, organism-based. In outline:
as §1

Another test concerns Aspergillus niger. Description: Antifungal activity against Aspergillus niger MTCC 282 at 30 ug/ml after 48 hrs by cup-plate method. In kind it is functional. The note with it: MTCC 282, 48 h, read-out: DIZ. In outline:
(§3)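 Cup-plate diffusion on Sabouraud's dextrose agar, incubated 48 h at 28 °C. Compounds in DMF, which also served as the control, with fluconazole as the reference standard.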

In test [9] the test system is Bacillus subtilis. Briefly: Antibacterial activity against Bacillus subtilis MTCC 441 at 10 ug/ml after 24 hrs by cup-plate method. Type of test: functional, organism-based. Put shortly: as §1
Test [10] deals with Streptomyces griseus. Briefly: Antibacterial activity against Streptomyces griseus MTCC 1540 after 24 hrs. The note with it: MTCC 1540, 24 h. Type of test: functional. Put shortly:
as §2

Test [11] concerns Streptomyces griseus. Description: Antibacterial activity against Streptomyces griseus MTCC 1540 at 1 ug/ml after 24 hrs by cup-plate method. Type of test: functional, organism-based. Put shortly:
as §1

Test [12] deals with Escherichia coli. Description: Antibacterial activity against Escherichia coli MTCC 443 at 100 ug/ml after 24 hrs by cup-plate method relative to ciprofloxacin. In kind it is functional, organism-based.
In test [13] the test system is Escherichia coli. Briefly: Antibacterial activity against Escherichia coli MTCC 443 after 24 hrs. Type of test: functional. The note with it: MTCC 443, 24 h. In outline:
as §2

For test [14], the system named is Bacillus subtilis. Description: Antibacterial activity against Bacillus subtilis MTCC 441 at 100 ug/ml after 24 hrs by cup-plate method relative to ciprofloxacin. In kind it is functional, organism-based.
The next test deals with Candida albicans. Briefly: Antifungal activity against Candida albicans MTCC 227 at 30 ug/ml after 48 hrs by cup-plate method. In kind it is functional. The note with it: MTCC 227, 48 h, read-out: DIZ. Put shortly:
as §3

Test [15] relates to Streptomyces griseus. Description: Antibacterial activity against Streptomyces griseus MTCC 1540 at 500 ug/ml after 24 hrs by cup-plate method. Type of test: functional, organism-based. In outline:
as §1

Test [16] relates to Streptomyces griseus. Description: Antibacterial activity against Streptomyces griseus MTCC 1540 at 10 ug/ml after 24 hrs by cup-plate method. Type of test: functional, organism-based. Put shortly: as §1
The subject of test [17] is Bacillus subtilis. Briefly: Antibacterial activity against Bacillus subtilis MTCC 441 at 200 ug/ml after 24 hrs by cup-plate method relative to ciprofloxacin. In kind it is functional, organism-based.
Test [18] concerns Escherichia coli. Description: Antibacterial activity against Escherichia coli MTCC 443 at 200 ug/ml after 24 hrs by cup-plate method relative to ciprofloxacin. Type of test: functional, organism-based.

For orientation: MIC means the lowest concentration that inhibits growth of the organism. Read a high MIC as weaker potency. In the case of `Sc1nnc(CCNc2nc3ccccc3s2)n1/N=C/c1ccccc1`, the outcome with Escherichia coli [1], in the test with Streptomyces griseus [6], in the test with Bacillus subtilis [7], with Streptomyces griseus [15], in the test with Bacillus subtilis [17] and in the test on Escherichia coli [18] was Active. The result in the test on Bacillus subtilis [2], with Escherichia coli [3], in the test on Streptomyces griseus [5], with Escherichia coli [8], in the test with Bacillus subtilis [9] and in the test with Streptomyces griseus [11] was inactive. Moreover, the outcome in the test on Escherichia coli [12], with Bacillus subtilis [14] and in the test with Streptomyces griseus [16] was inactive. Further, the MIC in the test on Bacillus subtilis [4], against Streptomyces griseus [10] and against Escherichia coli [13] was 500 mg/L (≈ 1310 µM) in each case. Also, the zone of inhibition at 30 µg/mL worked out at 16 mm in the test on Aspergillus niger and 22 mm with Candida albicans.
